The test system of this assay is CXCR4. As to the kind of experiment: Ca2+ mobilization assay in SupT1 cells. The class given is cell-based, human. Particulars: SupT1 cells expressing CXCR4, Fura-2, 500 ng/ml SDF-1α, without ALX40-4C. In outline: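 SupT1 cells were loaded with 2.5 μM Fura-2/AM for 1 h at 37°C in the dark, allowed to efflux 15 min in PBS, then resuspended at 2 × 10⁶ cells/ml in Dulbecco's PBS with calcium and magnesium. Test compound (10–50 μM) was added, and SDF-1α (500 ng/ml) followed ∼90 s later. The Ca²⁺ signal was read on a luminescence spectrometer.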
(In general: A change in cytosolic calcium serves as a functional read-out for many receptors and channels.)

With “SDF-1α: the chemokine stromal-derived factor (SDF)-1α (Peprotech)”, the “Ca2+ mobilization response to SDF-1α” value was “normally respond to SDF-1α”.

For the origin of these results see PMC2199097 (The Journal of Experimental Medicine, 1997).
